Compound activity from PubChem.
An excerpt weighted towards active compounds, which were near 1.6% of everything screened.
PLCg1 inh = blocks human PLC-gamma1 enzyme activity | P19174 | AID 720700 | purified PLC-gamma1, fluorogenic substrate, fluorescence | 0.84% of 370,000 active | inhibition, % at 12.2 µM; in the data active = inhibition above about 9.5%
HGIII-sPLA2 inh = Inhibits HGIII-sPLA2 liposome hydrolysis, primary screen. 0.56% of 370,000 active. inhibition, % at 12.2 µM. QFRET BODIPY PC-A2 liposome hydrolysis, fluorescence. AID 743126;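 active = inhibition above mean plus 3 SD of compounds lying within the high and low control bounds, cut at about 19% in these data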;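 also: 0% = median of test compound wells and 100% = no enzyme DMSO wells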
PLC-beta3 inh = blocks human PLC-beta3 enzyme activity. Q01970. Purified PLC-beta3, fluorogenic substrate, fluorescence. inhibition, % at 12.2 µM. 0.18% of 370,000 active. AID 720704;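 also: 0% = median of compound wells on plate and 100% = full blocker control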
procasp7 counter = activates human procaspase-7, counter-screen for procaspase-3 activators. P55210. recombinant procaspase-7, Ac-DEVD-pNA absorbance 405 nm; D23A/D198A/D206A triple mutant, cannot self-cleave; scale: DMSO 0, 5 µM enzyme 100. activation, % at 8.5 µM. 0.093% of 330,000 active. AID 463210;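 active = percent activation above the screen-wide mean plus 3 SD, cut at about 25% in these data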
Target sequence (P55210 whole entry D23A/D198A/D206A): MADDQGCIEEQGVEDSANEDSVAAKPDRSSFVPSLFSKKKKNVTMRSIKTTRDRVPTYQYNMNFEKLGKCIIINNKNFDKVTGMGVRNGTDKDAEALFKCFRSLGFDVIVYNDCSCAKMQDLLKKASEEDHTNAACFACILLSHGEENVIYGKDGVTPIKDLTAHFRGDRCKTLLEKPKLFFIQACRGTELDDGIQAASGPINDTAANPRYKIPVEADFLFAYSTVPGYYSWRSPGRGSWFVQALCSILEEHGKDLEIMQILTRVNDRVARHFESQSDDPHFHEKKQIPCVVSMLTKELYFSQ
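Replicates: singlicate. Assay system: Procaspase-7 triple mutant (PC-7 D3A). Signal: 405 nm absorbance of p-nitroaniline. Times: 1 h preincubation, 2 h reaction. Buffer or medium: Zinc-free HEPES pH 7.4 with 300 mM NaCl, 0.01% Triton X-100. Also added: DEVD-pNA substrate. Benchmarks: DMSO wells as 0%, DMSO with 5 µM added PC-7 as 100%.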
proCasp3 act = activators of human procaspase-3; recombinant procaspase-3 D3A, Ac-DEVD-pNA absorbance 405 nm; activation, % at 8.5 µM; 0.11% of 330,000 active;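 active = activation above the mean of all tested compounds plus 3 SD, cut at about 21% in these data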;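 also: 0% = DMSO alone and 100% = DMSO wells spiked with extra 5 µM PC-3 D3A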
Target sequence (P42574 whole entry D9A/D28A/D175A): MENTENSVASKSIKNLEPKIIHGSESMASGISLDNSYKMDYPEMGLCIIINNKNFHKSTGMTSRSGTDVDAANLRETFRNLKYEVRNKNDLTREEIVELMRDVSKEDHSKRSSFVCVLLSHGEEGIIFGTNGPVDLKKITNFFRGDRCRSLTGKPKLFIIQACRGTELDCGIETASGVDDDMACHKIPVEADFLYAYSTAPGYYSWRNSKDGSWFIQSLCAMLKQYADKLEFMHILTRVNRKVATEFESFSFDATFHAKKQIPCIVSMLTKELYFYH
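Compound: 8.5 µM single point, 0.8% DMSO / Material: Autoprocessing-dead procaspase-3 D3A mutant enzyme / Timing: 1 h preincubation plus 2 h reaction at 25 °C / Medium: Zinc-free HEPES/NaCl buffer with 0.01% Triton X-100 at pH 7.4 / Technique: 405 nm absorbance of p-nitroaniline, reads at 0 and 120 min / Repeats: one well per compound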
PLCg1 ctr = counter-screen for PLC-beta3 inhibitors: inhibitors of human PLC-gamma1; purified PLC-gamma1, fluorogenic substrate, fluorescence; inhibition, % at 12.3 µM; shares compounds with PLCg1 inh; 3.1% of 3,300 active; in the data active = inhibition above about 9.5%
PLCb3 confirm = human PLC-beta3 inhibition, confirmation; purified PLC-beta3, fluorogenic substrate fluorescence; shares compounds with PLCg1 inh; 1% of 3,300 active; inhibition, % at 12.3 µM; AID 743261
* hit, by the source's call; nt = no result shown. Rule as the data show it, unless noted: active = inhibition above about 11%; inactive = the rest.

SMILES	PLCg1 inh	HGIII-sPLA2 inh	PLC-beta3 inh	procasp7 counter	proCasp3 act	PLCg1 ctr	PLCb3 confirm
C=CCNC(=S)NNc1nc2c(c(=O)[nH]1)C1(CCCC1)Cc1ccccc1-2	-15.7	18.6	-22.3	-15.4	-6.0	nt	nt
CCCc1nc2c(=O)n(C)c(=O)nc-2n(C)n1	55.3*	-0.2	-5.5	nt	nt	43.4*	3.5
O=S(=O)(c1ccc(F)cc1)N1CCN(CC(O)COCc2ccccc2)CC1 (stereo unspecified)	1.1	-0.9	-6.6	nt	nt	nt	nt
CC(CN1CCOCC1)OC(=O)c1cccc(Br)c1 (stereo unspecified)	5.1	0.3	11.7*	4.3	-2.4	-1.2	1.3
CCCCn1c(CCCNC(=O)c2ccco2)nc2ccccc21	12.1*	2.1	3.9	13.1	6.7	-6.2	-5.5
CCOC(=O)c1ccc(NC(=S)N2CCN(S(C)(=O)=O)CC2)cc1	0.2	-3.6	1.0	-4.7	0.4	nt	nt
Cn1ncc(Br)c1C(=O)N1CCc2ccccc21	-0.9	3.0	-0.2	5.8	11.2	nt	nt
CCOC(=O)C1NC(=O)CC1c1ccccc1 (stereo unspecified)	11.0*	-0.2	7.7	1.1	-0.4	6.8	3.4
Cn1cc(-c2ccccc2C(N)=O)c(=O)c2ccccc21	-16.9	7.4	-25.1	-8.4	-3.1	nt	nt
Cc1cccc(NC2=C(Cl)C(=O)OC2OC(C)C)c1 (stereo unspecified)	10.4*	6.3	6.6	-1.5	5.6	6.5	0.7
Cc1ccc(C)c(NC(=O)C(=O)NCC2CCCN2S(=O)(=O)c2cccs2)c1 (stereo unspecified)	-1.8	9.2	-8.6	11.1	8.6	nt	nt
CC1=C(C(=O)N2CCCCCC2)CC(CC(=O)NCC2CCCCC2)C(=O)N1Cc1ccc(F)cc1 (stereo unspecified)	0.3	0.3	0.4	nt	nt	nt	nt
O=C(NCc1ccccc1F)C1CCCN1C(=O)NCc1ccccc1 (stereo unspecified)	3.8	8.7	13.5*	1.8	8.4	3.8	-0.7
Cc1cc(F)cc(-c2cc(C(=O)NCc3cccc(Cl)c3)[nH]n2)c1	10.2*	-6.7	2.0	nt	nt	-5.0	-5.6
Cc1cccc2c(N=NC(=O)C(C)n3cnc4ccccc4c3=O)c(O)[nH]c12 (stereo unspecified)	0.4	-0.8	-5.0	3.0	5.4	nt	nt
NC(=O)COC(=O)c1cccc(S(=O)(=O)N2CCCCC2)c1	0.0	0.3	-8.4	1.9	8.2	nt	nt
COC(=O)c1ccc(NC(=S)NC2CC3CCC2C3)cc1 (stereo unspecified)	9.6*	-7.9	5.5	-8.9	-2.2	4.1	3.8
O=C1C=C(c2ccc(Cl)c(C(F)(F)F)c2)C[C@@H](c2ccc(Cl)cc2)C1	3.4	-2.0	1.6	-8.9	7.2	nt	nt
CCNc1nc(NCC)n2c(SC(C(=O)Nc3cc(C)ccc3C)c3ccccc3)nnc2n1 (stereo unspecified)	2.3	-42.0	4.0	-11.4	-4.9	nt	nt
COc1cc(NC(=O)C2(C)CCN2C(C)C)cc(OC)c1OC (stereo unspecified)	2.8	2.5	-1.1	nt	nt	nt	nt
COc1ccccc1NC(=O)C(C)OC(=O)C1COc2ccccc2O1 (stereo unspecified)	2.5	13.1	-6.7	5.8	5.6	nt	nt
COc1ccccc1C(=O)NCCC(=O)NCC1CCCO1 (stereo unspecified)	-0.2	14.1	-8.4	5.2	-2.5	nt	nt
COc1ccc(NC(=O)C2CC(=O)OC2c2ccccc2)cc1 (stereo unspecified)	10.2*	-4.1	6.1	-6.7	1.6	-5.1	-1.1
Cc1cccc(OCC(=O)OCC(=O)N2CCCc3ccccc32)c1C	11.1*	-0.2	-4.2	5.5	3.6	0.3	3.1
CC1(C(=O)NS(=O)(=O)C2CC2)CCCN(C(=O)c2cccc(OC(F)(F)F)c2)C1 (stereo unspecified)	5.5	9.1	-2.4	nt	nt	nt	nt
SMILES	PLCg1 inh	HGIII-sPLA2 inh	PLC-beta3 inh	procasp7 counter	proCasp3 act	PLCg1 ctr	PLCb3 confirm
CCn1c(=S)[nH]c2cc(Cl)ccc21	-1.3	11.8	-8.0	-7.7	-8.0	nt	nt
COC(=O)CC1C(=O)NC2CCCCC2N1C(=O)CCl (stereo unspecified)	0.1	-2.9	-0.8	5.6	4.3	nt	nt
Cc1cc(C)nc(Nc2nc3ccccc3[nH]2)n1	13.5*	10.9	9.5	8.1	-4.7	-5.9	-2.1
Fc1cccc(Cl)c1Cn1ncc2ccccc21	-1.2	-3.1	-4.0	nt	nt	nt	nt
Nc1nonc1-c1nc2ccccc2n1Cc1ccc(Cl)cc1	10.6*	11.4	-5.8	-4.0	0.5	-8.3	-6.4
C[C@]1(CC/C(=C/CO)CO)[C@H](CO)CC[C@@]23COC(=O)C2=CCC[C@@H]31	1.0	-1.6	3.5	5.8	6.5	nt	nt
CCOc1cc(/C=N/Nc2nnc(C)n2N)ccc1O	19.9*	11.0	5.3	-15.3	-13.7	-5.1	-0.6
O=C1CCCC(O)=C1N=Nc1ccc(C(=O)O)cc1	12.8*	1.8	1.7	0.0	0.8	8.0	6.8
Cc1ccc2c(c1)C(c1ccccc1)N(C(=O)c1ccccc1[N+](=O)[O-])CC(=O)N2 (stereo unspecified)	3.3	-2.0	-0.7	nt	nt	nt	nt
Cc1nn(-c2ccccc2)c(OC(=O)c2cccs2)c1S(=O)(=O)c1ccccc1	14.0*	-0.6	5.7	5.6	-14.0	-1.3	1.4
Cn1cnnc1SCNC(=O)C(F)(F)F	5.8	6.8	12.4*	0.5	0.3	-8.2	-3.5
O=C(NC1CCCCC1)c1cc(-n2cnnc2)ccc1Cl	9.8*	1.8	-2.6	-2.5	-0.7	1.6	3.8
CC(=O)Nc1ccc(S(=O)(=O)c2ccc(C)cc2)cc1	10.1*	1.6	-4.5	-1.9	0.0	-7.1	-4.0
CCCCCC(=O)Nc1ccc(S(=O)(=O)Nc2cc(OC)nc(OC)n2)cc1	0.9	-0.8	-10.7	nt	nt	nt	nt
CCOc1cccc(/C=N/NS(=O)(=O)c2ccc(C)c([N+](=O)[O-])c2)c1O	-0.7	-5.2	-4.8	-6.0	-1.3	nt	nt
O=C(CSc1nnc(-c2ccccn2)n1Cc1ccco1)Nc1ccc(Oc2ccccc2)cc1	10.7*	-14.2	2.6	nt	nt	-4.7	-1.5
O=C(CSC(=S)N1CCCCC1)Nc1ncc2c(n1)CC(c1ccco1)CC2=O (stereo unspecified)	-2.2	-1.3	-5.9	13.6	3.5	nt	nt
O=C(NCc1ccccc1Cl)c1ccc(CS(=O)Cc2ccc(Cl)cc2)o1 (stereo unspecified)	9.5*	-26.1	-4.9	1.1	8.1	2.0	6.9
O=C(Nc1cc2c(cc1[N+](=O)[O-])OCCO2)c1cccnc1	10.1*	14.2	6.6	5.2	1.4	-2.6	-0.6
CCCNC(=O)NC(C(=O)OC)C12CC3CC(CC(C3)C1)C2 (stereo unspecified)	10.9*	3.5	6.0	1.2	9.8	0.1	0.5
Cc1cc(C(=O)NCc2cccs2)ccc1[N+](=O)[O-]	1.0	2.3	0.8	8.3	2.3	nt	nt
